Laboratory results published in ChEMBL document CHEMBL4513216, “Probing the Open Global Health Chemical Diversity Library for Multistage-Active Starting Points for Next-Generation Antimalarials” (ACS Infect Dis, 2020).

Assay: Toxicity liver stage against HepG2, at 10uM
Format: cell-based
Design: test concentration 10 uM, cell line HepG2-A16-CD81EGFP
Conditions: human, HepG2-A16-CD81EGFP cells; read-out: INHIBITION
How it was run: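 Uninfected HepG2-A16-CD81EGFP cells, 3 × 10^3 per well, 1536-well, plated on prespotted compound at 10 μM final, parasite-free screening media added to match infected plates; puromycin 10 μM positive, DMSO 0.5% negative; run in parallel with 48 h PbLuc assay at 37 °C, 5% CO2; viability by CellTiter-Glo luminescence, normalized to controls.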

SMILES	cytotoxicity at 10 µM [%]
Cc1cccc(CN2CCN3C(=O)NC[C@H]3C2)n1	-3.3
Clc1ccc(-c2c[nH]c([C@@H]3COCCN3)n2)cc1	-10.1
Cc1cc2[nH]c(=O)c(=O)[nH]c2cc1S(=O)(=O)NC1CCCCC1	-8.41
O=C(Cn1c(=O)oc2ccccc21)NCC1(O)CCc2ccccc21 (stereo not given)	-17.2
O=C(NCC(F)(F)F)c1ccc(-n2cccn2)nn1	-8.35
O=C(c1ccco1)N1C[C@H]2CCCN(C(=O)c3ccsc3)[C@H]2C1	8.36
CCOCc1ncn2c1CN(C(=O)Nc1ccccc1)CC2	3.54
CCCNC(=O)c1cc2c(s1)CCN2C(=O)c1ccccc1	7.31
CN(Cc1cccnc1)[C@@H]1CN(c2ccccn2)[C@@H]2CCCO[C@H]12	2.78
CC(C)N(C)C(=O)C1=NOC2(CCN(C(=O)NCc3cccnc3)C2)C1 (stereo not given)	-3.75
COCc1nc2nc(O)c3c(n2n1)NC(=O)CC3c1ccccc1Cl (stereo not given)	-20.8
O=c1[nH]cnc2[nH]c(N3CCNCC3)nc12	-4.31
CCN(CC)S(=O)(=O)c1cnccc1N1CCN(C(C)C)CC1	-5.57
Cc1cnc(N2CCC3(CCCN(c4ccc(C)nn4)C3)C2)nc1 (stereo not given)	-20.7
O=C(C1CC=CC1)N1C[C@@H]2[C@@H](C1)OCC(=O)N2Cc1cccnc1	2.45
COCC(=O)NCc1ccc(-c2ccccc2C(=O)O)cn1	-1.53
Cc1noc(C)c1CC(=O)N1CCC(c2ccn3nccc3n2)CC1	-0.317
CNc1cc(CCNC(=O)CC(C)C)nc(-c2ccccn2)n1	1.26
CC1CCc2nn(CCNC(=O)C3CCCC3)c(=O)cc2C1 (stereo not given)	7.71
COCC(=O)N1CCC(c2cc3ncccc3c(O)n2)CC1	-22.7
c1cnc(N2CCCC(c3n[nH]c4ncccc34)C2)nc1 (stereo not given)	-0.64
Cc1cnn(CC(C)NCc2cccc(C#N)c2)c1 (stereo not given)	-2.62

SMILES	cytotoxicity at 10 µM [%]
CC(C)CN1CCC(C(=O)NCCNC(=O)c2ccco2)CC1	-5.18
O=C(CCC(=O)N1CCc2ccccc2C1)c1cccs1	-61.8
COc1ccc(NC(=O)N2CCN(CCSc3ccccc3)CC2)cc1	6.13
COc1ccc(-n2cc(CNC(=O)c3cscn3)nn2)cc1	-2.33
CCOc1c(F)cccc1C(=O)N(C)CCn1cccn1	3.76
CC(C)c1cc(C(=O)N2Cc3ccccc3CC2C(=O)O)nn1C (stereo not given)	7.97
CN1CCC(Nc2ccc(Cl)cc2OCC(F)(F)F)C1=O (stereo not given)	5.02
O=C(CCn1cnc2cc(F)c(F)cc21)N1CCN(C2CC2)CC1	-1.54
Cc1cnn(CC(C)Nc2cnc3ccccc3n2)c1 (stereo not given)	14.5
CNC(=O)N1CCC(=Cc2ccccc2)CC1	-1.52
O=S(=O)(CCCN1CCc2c(ncn2C2CC2)C1)c1ccccc1	-3.33
Cn1c(=O)[nH]c2cc(C(=O)OCC(F)F)ccc21	-17.3
CCOc1ncccc1CNC(=O)c1csc(Br)c1	0.291
CC1(C)CC1C(=O)NS(=O)(=O)Cc1cc(-c2ccccc2)no1 (stereo not given)	-11
CC1(C)COCCN1C(=O)Cc1csc(Cc2ccccn2)n1	3.31
Cc1ccccc1C1CCN(C(=O)CCNS(C)(=O)=O)C1 (stereo not given)	-1.03
CC(=O)N1CCN(C(=O)CCNc2snc(Cl)c2C#N)CC1	-0.367
CC(NCc1ccc(-c2ccc(F)cc2)o1)c1nnc2n1CCC2 (stereo not given)	-4.21
CCCc1nnc(NC(=O)NC(CCO)c2cccs2)s1 (stereo not given)	-7.38
O=C(NC1CCCN(c2ccc(OC(F)F)cc2)C1)c1cnccn1 (stereo not given)	0
NC(=O)C1CCCN1C(=O)c1cccc2c1OCO2 (stereo not given)	-9.56
CCN1C(=O)C2(CCCCC2)NC12CCSCC2	-149

SMILES	cytotoxicity at 10 µM [%]
O=C(NCc1ccc2c(c1)OCO2)N1CCCC2(C1)OCCO2	3.07
Cc1nc(-c2ccccc2)n(CC(=O)NC(C)C2CC2)n1 (stereo not given)	7.44
CC(C)C(Sc1nnc(NC2CC2)s1)C(=O)NCc1cccnc1 (stereo not given)	-5.49
O=C(Cn1cc(I)cn1)N1CCNC1=O	1.53
CCNC(=O)N1CCc2ccc(NC(=O)NCCOCC)cc21	-3.86
O=C(CCc1ccc(Cl)cc1)N1CCC(O)(C(F)(F)F)C1 (stereo not given)	1.16
O=C(NCCCN1CCOCC1)c1cc(-c2ccco2)[nH]n1	-15.4
C1CCCN(c2nc(C3CC3)ns2)CC1	-12.3
CC1c2ncc(COCC3CC3)n2CCN1C(=O)c1ccnnc1 (stereo not given)	4.66
CCn1c(CC2CCN(S(=O)(=O)Cc3ccccc3)CC2)nn(C)c1=O	-2.43
CN(C)S(=O)(=O)CCNc1ncc2c(n1)CCN2c1ccccc1	-5.6
COc1ccc(OC)c(-c2nc(CN(C)Cc3nonc3C)c(C)o2)c1	13.5
CCCN1CCN(Cc2nc3ccccc3[nH]2)[C@H]2CS(=O)(=O)C[C@H]21	-137
Cn1c(Cn2ccnc2)nnc1C1CCN(C(=O)c2cccnc2)CC1	-96.4
CSc1ccccc1CN1C[C@H]2C(=O)N(CC3CC3)C[C@@]2(C(=O)O)C1	0.666
COc1ccccc1C(=O)N1CCN(C(=O)CCn2ccnc2)CC1	-148
CC(C)c1noc(Cn2ncc3ccccc3c2=O)n1	-3.69
CN(CCO)C[C@@H]1CN(Cc2ccccc2C#N)C[C@@H]1CO	-0.951
Cn1cccc1C(=O)N1CCC(c2nccn2Cc2ccncc2)CC1	-12
CC(C)(C)NC(=O)N1CCCn2nc(C(=O)Nc3ccccc3)cc2C1	8.88
O=C(N[C@@H]1CCN(Cc2ccc(F)cc2F)C[C@H]1O)c1cccnc1	-10.4
CCCOCC1CCN(C(=O)c2cnc(-c3cccnc3)nc2O)C1 (stereo not given)	-2.55

SMILES	cytotoxicity at 10 µM [%]
Cc1ccc(C#N)c(N2CC(C)(C)[C@@](C)(O)C2)n1	1.39
Cc1nc(N)ccc1CC1COc2ccccc2C1 (stereo not given)	3.79
Cc1ccccc1OC1CCN(C(=O)CNC(=O)N(C)C)CC1	9.83
Cc1ccsc1C(CNC(=O)c1cc(=O)[nH]c(=O)[nH]1)N(C)C (stereo not given)	8.99
CCc1cc(CN2CCC(CCC(=O)Nc3ccccc3Cl)CC2)on1	5.27
Cc1nc[nH]c1CN1CCCn2nc(CN3CCC(F)(F)CC3)cc2C1	0.13
CCNC(=O)[C@@H]1CCCN1C(=O)c1cccc(CCC(C)(C)O)c1	9.91
Cc1cc(C(=O)N2CCCCC2C)ccc1NC(=O)N1CCOCC1 (stereo not given)	7.02
Cc1nc(CNC(=O)NCc2cccnc2N(C)C)cs1	-2.15
Cn1cc(C2CCCN2C(=O)c2ccc(OCC3CC3)nc2)cn1 (stereo not given)	-7.77
CS(=O)(=O)NC1CCN(C(=O)NCc2ccccn2)CC1	-5.04
O=C(c1cc(C2CC2)[nH]n1)N1CCN(Cc2ccccc2)CC1	-5.94
CC(NCc1ccc(F)cc1)c1ccc2[nH]c(=O)[nH]c2c1 (stereo not given)	-9.93
CCOc1ccc(C(=O)N2CCCC2c2c(C)nn(C)c2Cl)cn1 (stereo not given)	-12.4
Cc1nc(C2CCCN(C(=O)c3cc(-c4ccccc4)[nH]n3)C2)no1 (stereo not given)	-7.99
COc1cccc(CN(C)CC(=O)NC2(C)CCS(=O)(=O)C2)c1 (stereo not given)	-2.3
CC(C)COCC(NC(=O)c1cnccn1)c1ccco1 (stereo not given)	-13.8
O=C(NCCOc1ccc2c(c1)OCO2)N1CCCC(CO)C1 (stereo not given)	-22.3
Cc1cc(C)n(CC2CN(Cc3nc(C4CC4)no3)CCO2)n1 (stereo not given)	-5.13
CN(C)c1cc(CNC(=O)Nc2nnc(C3CC3)s2)ccn1	-10.8
CC(C)COC(C)C(=O)NCc1ccc(F)cc1 (stereo not given)	-2.9
O=C(Cc1ccc2c(c1)OCCO2)N1CCCC(n2cncn2)C1 (stereo not given)	-7.85

SMILES	cytotoxicity at 10 µM [%]
CCc1noc(CN2CCN(C(=O)N(C)C)CC2)n1	-4.97
O=C(NCc1nnc2ccccn12)N1CCc2sccc2C1	-1.25
CNC(=O)[C@@H](c1ccccc1F)N1CCC[C@H]1C(=O)NC1CCOCC1	-3.73
Fc1ccc(CN[C@@H]2COC[C@H]2c2ccc(F)cc2)cc1	2.57
O=C(NCc1cncc2c1CCN(Cc1ccccc1)C2)C1CC1	12.1
CS(=O)(=O)N1CCC2(CC1)COC(COc1ccccn1)C2 (stereo not given)	5.63
NC(=O)COc1ccc(CNCc2cc(F)cc(F)c2)cc1	-7.85
O=S(=O)(c1cccs1)N1CC[C@H]2[C@H]1CCN2c1ncccn1	-0.861
CN1CC2(CCN(C(=O)Cc3ccccn3)CC2)OCC1=O	-3.39
O=C(O)c1c(-c2cncnc2)ncc2c1CCN(Cc1ccco1)C2	-2.69
CN(Cc1cccnc1)[C@@H]1CN(Cc2nccn2C)[C@@H]2CCCO[C@H]12	-9.46
CN(C)CC(=O)N1Cc2nnn(C)c2C(COCc2ccccn2)C1 (stereo not given)	9.26
Cc1ccc(CN2CCC[C@]3(C(=O)O)CN(CC4CC4)C[C@@H]3C2)s1	-112
c1cncc(OCc2noc3c2CN(Cc2cccs2)CC3)c1	9.95
CN(C)C(=O)c1n[nH]c2c1CN(Cc1ccccn1)CC2	3.17
COc1ccc(CN2C[C@@H]3COC[C@@H](CC(=O)N4CCCC4)[C@@H]3C2)cc1	-18.8
CC[C@@H]1N(Cc2nccs2)CCC[C@]12CCC(=O)N2C	0.287
CCN1CCC2(CC1)C(=O)Nc1ccc(C(=O)NC)cc12	-0.697
O=C(c1ccoc1)N1CCO[C@]2(CCC[C@@H]2COCc2cccnc2)C1	6.32
COCC(=O)N1CCC2(CCC2N(C)Cc2ccco2)CC1 (stereo not given)	0.169
C[C@@H]1CN(S(C)(=O)=O)C[C@]12CCN(Cc1cccnc1)C2=O	0.169
CC(c1ccncc1)n1cc2nc(N(C)C)[nH]cc-2c1=O (stereo not given)	-3.64
